“Also recorded” adds a separate entry of the source.
Tests used:
[1] = test system: rat peritoneal mast cells; test: In vitro mast cell degranulation, rat peritoneal mast cells; type: cell-based
Method in brief: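 Freshly isolated rat peritoneal mast cells were resuspended in RPMI 1640 with 1% FBS. They were given increasing concentrations of the excipient peptide (up to 250 μg/mL), the siRNA drug substance (up to 1000 μg/mL), or both combined. Incubation was 37°C for 10 or 30 min. Supernatant histamine (nM ± SD) and chymase measured degranulation; LDH measured viability.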

[2] = test system: human mast cell line HMC‐1; test: In vitro mast cell degranulation, human mast cell line HMC‐1; type: cell-based; settings: HMC‐1 cells, 37°C, 30 minutes; up to 250 μg/mL ARC‐EX1 and ARC‐520 API
Method in brief: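 HMC‑1 human mast cells were cultured in Iscove's medium with 2% FBS. They were exposed to increasing concentrations, up to 250 μg/mL, of the excipient peptide, the siRNA drug substance, or both combined. The positive control was phorbol myristate acetate plus calcium ionophore A23187. Incubation was 37°C for 30 min. Supernatants were assayed for histamine and β‑hexosaminidase (degranulation) and for LDH (viability).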

ARC‐EX1: delivery excipient: masked, hepatocyte‐targeted L‐melittin‐derived peptide; masking group carboxydimethyl maleic anhydride N‐acetyl galactosamine (LIGAILKVLATGLPTLISWIKNKRKQ; CDM-NAG masking groups)
Concentration at which maximum histamine release was observed ([1]; 10 and 30 minutes of incubation): ≥ 10000 ng/mL | Mast cell degranulation and histamine release ([1]; 37°C, 10 or 30 minutes, up to 250 μg/mL ARC‐EX1 or 1000 μg/mL ARC‐520 API): major trigger; also recorded: induced mast cell degranulation and histamine release in a dose‐dependent manner | Mast cell degranulation and histamine release [2]: major trigger
